How the values were obtained:
EcN68 SecA = EcN68 SecA (Escherichia coli, UniProt P10408); experiment: EcN68 SecA ATPase inhibition; assay type: biochemical, E. coli
[1] = tested on: wild type E. coli strain MC4100; experiment: Antimicrobial test; assay type: cell-based; details: Figure 8
leaky mutant NR698 = experiment: Antimicrobial test; assay type: cell-based, E. coli; details: Figure 8
In short: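 E. coli NR698 (MC4100 imp4213), a strain with increased outer-membrane permeability. Log-phase cells at OD600 ~0.5 to 1.0 were diluted to OD600 0.05 and test compound (dissolved in DMSO) was added. Cultures containing 5% DMSO final were shaken at 37 °C, 1050 rpm, for 10 to 12 h. MIC was then determined.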

EcSecA = EcSecA (Escherichia coli, UniProt P10408); experiment: Whole EcSecA ATPase inhibition; assay type: biochemical, E. coli
Chain of EcSecA (P10408 whole entry): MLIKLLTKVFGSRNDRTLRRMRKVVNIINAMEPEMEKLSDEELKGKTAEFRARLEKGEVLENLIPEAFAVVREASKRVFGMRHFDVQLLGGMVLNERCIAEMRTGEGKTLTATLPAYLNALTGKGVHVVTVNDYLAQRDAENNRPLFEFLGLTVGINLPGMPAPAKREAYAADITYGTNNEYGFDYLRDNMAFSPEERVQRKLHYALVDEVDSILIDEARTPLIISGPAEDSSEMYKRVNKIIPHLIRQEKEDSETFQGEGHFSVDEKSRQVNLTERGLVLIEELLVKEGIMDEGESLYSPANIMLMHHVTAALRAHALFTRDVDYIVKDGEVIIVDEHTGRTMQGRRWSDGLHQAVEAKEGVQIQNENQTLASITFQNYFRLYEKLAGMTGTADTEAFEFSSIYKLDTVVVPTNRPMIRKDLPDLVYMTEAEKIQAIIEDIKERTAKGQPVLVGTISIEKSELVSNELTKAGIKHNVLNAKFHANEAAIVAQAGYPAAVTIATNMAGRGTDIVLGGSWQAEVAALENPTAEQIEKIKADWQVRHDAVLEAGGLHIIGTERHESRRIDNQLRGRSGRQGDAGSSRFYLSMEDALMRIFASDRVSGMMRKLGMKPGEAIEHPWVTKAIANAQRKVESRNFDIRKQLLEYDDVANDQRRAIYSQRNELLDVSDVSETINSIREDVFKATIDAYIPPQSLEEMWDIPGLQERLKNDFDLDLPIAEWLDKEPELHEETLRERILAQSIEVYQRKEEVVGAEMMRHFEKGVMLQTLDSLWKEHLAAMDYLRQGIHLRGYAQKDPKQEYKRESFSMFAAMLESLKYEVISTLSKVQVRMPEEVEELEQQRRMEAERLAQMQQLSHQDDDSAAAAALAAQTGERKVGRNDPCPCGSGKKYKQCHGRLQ
In short: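 Full-length E. coli SecA was over-expressed from pT7-SecA and purified. Each reaction held 5 µg SecA, 2 mM ATP, 50 mM Tris-HCl pH 7.6, 20 mM KCl, 20 mM NH4Cl, 1 mM DTT, 2 mM Mg(OAc)2 and 10% DMSO, run at 40 °C for 40 min. Malachite green, then 34% citric acid, was added; after 40 min at room temperature A660 gave Pi. Activity was expressed as % of no-compound control, at least in triplicate, with IC50 from inhibition curves.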

[2] = Solubility observation in the inhibition assay; assay type: physicochemical; details: when approaching 100 µM

Chain of EcN68 SecA (P10408 1-610): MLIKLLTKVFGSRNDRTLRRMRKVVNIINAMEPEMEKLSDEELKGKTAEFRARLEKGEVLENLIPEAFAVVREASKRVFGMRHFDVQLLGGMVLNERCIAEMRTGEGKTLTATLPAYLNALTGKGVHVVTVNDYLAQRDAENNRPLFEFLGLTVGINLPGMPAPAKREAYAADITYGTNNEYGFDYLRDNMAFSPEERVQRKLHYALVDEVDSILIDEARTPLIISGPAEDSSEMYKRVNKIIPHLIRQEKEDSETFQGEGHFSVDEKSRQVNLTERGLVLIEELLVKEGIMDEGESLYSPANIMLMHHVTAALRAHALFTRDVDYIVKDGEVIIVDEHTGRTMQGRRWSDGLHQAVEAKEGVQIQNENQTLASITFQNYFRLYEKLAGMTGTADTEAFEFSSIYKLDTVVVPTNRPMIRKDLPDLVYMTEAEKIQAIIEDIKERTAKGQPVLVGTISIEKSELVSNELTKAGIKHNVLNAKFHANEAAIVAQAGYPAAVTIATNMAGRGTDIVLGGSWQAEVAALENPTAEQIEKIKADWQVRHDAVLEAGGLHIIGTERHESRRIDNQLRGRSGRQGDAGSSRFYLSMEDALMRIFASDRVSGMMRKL

Compound: N#Cc1c(-c2ccc(Br)cc2)nc(SCc2ccc(CSC3=NC(=O)C(C#N)C(c4ccc(Br)cc4)=N3)cc2)[nH]c1=O (stereo not drawn) [16g, 2,2'-(α,α’-Xylene)bis(sulfanediyl)bis-(6-(4-bromophenyl)-5-cyano-4-oxopyrimidine)]
- fold more potent than the hit compound(s) (EcN68 SecA): 50 fold

Compound: N#Cc1c(-c2ccc(-c3ccccc3)cc2)nc(SCc2ccc(CSC3=NC(=O)C(C#N)C(c4ccc(-c5ccccc5)cc4)=N3)cc2)[nH]c1=O (stereo not drawn) [16h, 2,2'-(α,α’-Xylene)bis(sulfanediyl)bis-(6-(biphenyl-4-yl)-5-cyano-4-oxopyrimidine)]
- antimicrobial activity (MIC) against MC4100 [1]: neither 17h nor 16h exhibited inhibition effects
- IC50 (EcN68 SecA): 2 µM
- fold more potent than the hit compound(s) (EcN68 SecA): 50 fold
- antimicrobial activity (MIC) against NR698 (leaky mutant NR698): did not exhibit significantly antimicrobial activities

Compound: N#Cc1c(-c2ccc(-c3ccccc3)cc2)nc(SCc2ccccc2)[nH]c1=O [17h, S-Benzyl-5-cyano-6-(biphenyl-4-yl)-2-thiouracil]
- antimicrobial activity (MIC) against MC4100 [1]: neither 17h nor 16h exhibited inhibition effects
- IC50 (EcSecA): 60 µM
- antimicrobial activity (MIC) against NR698 (leaky mutant NR698): most potent inhibition effects

Compound: Cc1onc(-c2c(F)cccc2Cl)c1C(=O)Nc1ccc(Sc2ccccc2)nc1Sc1ccccc1 [compound 1]
- solubility [2]: started having solubility problems when approaching 100 µM

— PMC2828495 (Bioorganic & medicinal chemistry, 2010)
